These results are taken from ChEMBL document CHEMBL3860066, “β-Sulfonamido Functionalized Aspartate Analogues as Excitatory Amino Acid Transporter Inhibitors: Distinct Subtype Selectivity Profiles Arising from Subtle Structural Differences” (J Med Chem, 2016).

What all share (assay type): cell-based
Experiment [1] concerns the target Excitatory amino acid transporter 1 (Homo sapiens, UniProt P43003). In words: Inhibition of [3H]-D-Asp uptake at human EAAT1 expressed in HEK293 cells measured after 3 mins by TopCount method. To be noted: read-out: IC50. An outline of the steps:
(§1)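 Stably transfected EAAT1-, EAAT2- or EAAT3-HEK293 lines grown in high-glucose GlutaMAX DMEM with 5% dialyzed FBS, penicillin/streptomycin and 1 […] G418. Cells were seeded and reached confluence in 16−24 h, then washed in uptake buffer (HBSS, 20 mM HEPES, 1 mM CaCl₂, 1 mM MgCl₂, pH 7.4). Uptake ran 3 min at room temperature with 100 nM [³H]-D-aspartate plus test compound at varied concentrations. Two ice-cold washes, then scintillation counting. IC₅₀ from concentration−inhibition curves, n = 3−5.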

For experiment [2], the target named is Excitatory amino acid transporter 2 (Homo sapiens, UniProt P43004). In words: Inhibition of [3H]-D-Asp uptake at human EAAT2 expressed in HEK293 cells measured after 3 mins by TopCount method. Conditions: for pIC50: read-out: IC50. An outline of the steps: as §1
The target of experiment [3] is T1, Excitatory amino acid transporter 3 (Homo sapiens, UniProt P43005).
T1 sequence (P43005 whole entry): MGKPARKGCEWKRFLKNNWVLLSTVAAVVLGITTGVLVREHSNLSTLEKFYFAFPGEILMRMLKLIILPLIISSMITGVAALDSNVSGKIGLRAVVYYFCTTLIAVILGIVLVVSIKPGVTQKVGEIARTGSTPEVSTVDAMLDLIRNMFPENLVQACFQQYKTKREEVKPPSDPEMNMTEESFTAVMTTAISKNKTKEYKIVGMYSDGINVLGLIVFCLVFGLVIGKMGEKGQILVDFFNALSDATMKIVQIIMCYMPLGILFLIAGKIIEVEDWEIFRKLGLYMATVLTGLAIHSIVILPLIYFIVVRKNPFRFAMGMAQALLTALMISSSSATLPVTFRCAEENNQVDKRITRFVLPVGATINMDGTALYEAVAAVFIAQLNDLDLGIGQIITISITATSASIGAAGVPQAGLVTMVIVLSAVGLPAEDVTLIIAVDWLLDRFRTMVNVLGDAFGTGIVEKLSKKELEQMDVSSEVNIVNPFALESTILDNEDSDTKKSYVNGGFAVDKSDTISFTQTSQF
In words: Inhibition of [3H]-D-Asp uptake at human EAAT3 expressed in HEK293 cells measured after 3 mins by TopCount method. Conditions: read-out: IC50. The method in brief:
as §1

The test system of experiment [4] is HEK293. In words: Selectivity ratio of IC50 for human EAAT2 expressed in HEK293 cells to IC50 for human EAAT1 expressed in HEK293 cells.
The test system of experiment [5] is HEK293. Put plainly: Selectivity ratio of IC50 for human EAAT3 expressed in HEK293 cells to IC50 for human EAAT1 expressed in HEK293 cells.

pIC50: −log10 of the molar value.

Excitatory amino acid transporter 2, sequence (P43004 whole entry): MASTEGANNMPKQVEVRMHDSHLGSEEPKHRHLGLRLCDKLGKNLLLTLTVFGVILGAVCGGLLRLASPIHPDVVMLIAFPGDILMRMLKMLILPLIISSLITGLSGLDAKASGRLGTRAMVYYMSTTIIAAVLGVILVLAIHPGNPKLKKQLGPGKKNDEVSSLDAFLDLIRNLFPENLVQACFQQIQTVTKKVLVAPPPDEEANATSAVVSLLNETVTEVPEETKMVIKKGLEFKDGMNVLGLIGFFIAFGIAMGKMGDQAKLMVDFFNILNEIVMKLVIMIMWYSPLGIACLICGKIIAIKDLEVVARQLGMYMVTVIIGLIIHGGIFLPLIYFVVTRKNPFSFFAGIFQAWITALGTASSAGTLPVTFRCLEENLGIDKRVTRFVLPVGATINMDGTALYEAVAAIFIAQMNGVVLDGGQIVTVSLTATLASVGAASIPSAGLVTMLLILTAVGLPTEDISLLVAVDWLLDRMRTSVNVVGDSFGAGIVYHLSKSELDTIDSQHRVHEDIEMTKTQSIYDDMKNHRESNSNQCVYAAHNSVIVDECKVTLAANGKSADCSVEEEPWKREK
Excitatory amino acid transporter 1, sequence (P43003 whole entry, the tested form may be a part): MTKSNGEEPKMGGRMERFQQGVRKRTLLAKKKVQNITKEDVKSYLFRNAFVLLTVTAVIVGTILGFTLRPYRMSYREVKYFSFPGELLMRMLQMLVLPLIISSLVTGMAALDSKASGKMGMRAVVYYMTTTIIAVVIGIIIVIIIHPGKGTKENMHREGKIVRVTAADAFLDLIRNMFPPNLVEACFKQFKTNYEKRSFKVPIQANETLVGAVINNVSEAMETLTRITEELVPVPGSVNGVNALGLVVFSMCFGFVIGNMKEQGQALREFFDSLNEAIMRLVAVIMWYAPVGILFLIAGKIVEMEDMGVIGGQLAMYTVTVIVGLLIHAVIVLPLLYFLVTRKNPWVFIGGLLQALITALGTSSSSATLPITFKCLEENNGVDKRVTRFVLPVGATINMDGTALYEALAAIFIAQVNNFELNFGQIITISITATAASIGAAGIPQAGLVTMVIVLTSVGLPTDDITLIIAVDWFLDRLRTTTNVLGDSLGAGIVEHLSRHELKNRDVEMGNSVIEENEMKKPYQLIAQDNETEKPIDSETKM

Turning to `N[C@H](C(=O)O)C(NS(=O)(=O)c1cc(F)c(F)cc1F)C(=O)O` (mixture of isomers), the negative logarithm of the IC50 (pIC50) in experiment [1] is 5.60; in experiment [2], 4.66; in experiment [3] it was 5.00. Moreover, the Ratio IC50 in the experiment on HEK293 [4] is 9; with HEK293 [5], 4.

For `N[C@H](C(=O)O)C(NS(=O)(=O)c1ccc(F)c(F)c1)C(=O)O` (mixture of isomers), the negative-log IC50 (pIC50) in experiment [1] is 6.10; in experiment [2] it was 4.96; in experiment [3] it was 5.13. Moreover, the IC50 in experiment [2] (read-out: pIC50 (converted)) is 1.1 µM. The Ratio IC50 with HEK293 [4] worked out at 14; with HEK293 [5] it was 9.

The term pIC50 denotes the negative decadic logarithm of the IC50, by convention in mol/L.
